Measurements from ChEMBL document CHEMBL2375313, “Synthesis, in vitro antitumor evaluation and DNA-binding study of novel tetrahydroquinolines and some derived tricyclic and tetracyclic ring systems” (Eur J Med Chem, 2013).

Columns and labels:
Type in all cases: functional
[1] = test system: NCI-H23; test: Cytotoxicity against human NCI-H23 cells assessed as growth inhibition at 10 uM after 48 hrs by sulphorhodamine B assay; details: NCI-H23, 48 h, read-out: GI
Method in brief: (§1)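 NCI-60 one-dose screen per the NCI Drug Evaluation Branch protocol. Cells given a single 10 µM concentration with 48 h continuous exposure. Growth estimated by sulphorhodamine B protein assay. Result expressed as percentage growth inhibition relative to untreated growth.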

[2] = Cytotoxicity against human EKVX cells assessed as growth inhibition at 10 uM after 48 hrs by sulphorhodamine B assay; details: read-out: GI; method in brief: as §1
[3] = test system: A549; test: Cytotoxicity against human A549 cells assessed as growth inhibition at 10 uM after 48 hrs by sulphorhodamine B assay; details: A549, 48 h, read-out: GI; method in brief: as §1
[4] = test system: NCI/ADR-RES; test: Cytotoxicity against human NCI/ADR-RES cells assessed as growth inhibition at 10 uM after 48 hrs by sulphorhodamine B assay; details: read-out: GI; method in brief: as §1
[5] = test system: SNB-75; test: Cytotoxicity against human SNB75 cells assessed as growth inhibition at 10 uM after 48 hrs by sulphorhodamine B assay; details: SNB-75, 48 h, read-out: GI; method in brief: as §1
[6] = test system: U-251; test: Cytotoxicity against human U251 cells assessed as growth inhibition at 10 uM after 48 hrs by sulphorhodamine B assay; details: U-251, 48 h, read-out: GI; method in brief: as §1
[7] = test system: SNB-19; test: Cytotoxicity against human SNB19 cells assessed as growth inhibition at 10 uM after 48 hrs by sulphorhodamine B assay; details: SNB-19, 48 h, read-out: GI; method in brief: as §1
[8] = test system: SF-295; test: Cytotoxicity against human SF295 cells assessed as growth inhibition at 10 uM after 48 hrs by sulphorhodamine B assay; details: SF-295, 48 h, read-out: GI; method in brief: as §1
[9] = test system: DU-145; test: Cytotoxicity against human DU145 cells assessed as growth inhibition at 10 uM after 48 hrs by sulphorhodamine B assay; details: DU-145, 48 h, read-out: GI; method in brief: as §1
[10] = test system: SF-268; test: Cytotoxicity against human SF268 cells assessed as growth inhibition at 10 uM after 48 hrs by sulphorhodamine B assay; details: SF-268, 48 h, read-out: GI; method in brief: as §1
[11] = test system: PC-3; test: Cytotoxicity against human PC3 cells assessed as growth inhibition at 10 uM after 48 hrs by sulphorhodamine B assay; details: PC-3, 48 h, read-out: GI; method in brief: as §1
[12] = test system: UACC-62; test: Cytotoxicity against human UACC62 cells assessed as growth inhibition at 10 uM after 48 hrs by sulphorhodamine B assay; details: UACC-62, 48 h, read-out: GI; method in brief: as §1
[13] = test system: SK-MEL-2; test: Cytotoxicity against human SK-MEL-2 cells assessed as growth inhibition at 10 uM after 48 hrs by sulphorhodamine B assay; details: SK-MEL-2, 48 h, read-out: GI; method in brief: as §1
[14] = test system: SK-MEL-5; test: Cytotoxicity against human SK-MEL-5 cells assessed as growth inhibition at 10 uM after 48 hrs by sulphorhodamine B assay; details: SK-MEL-5, 48 h, read-out: GI; method in brief: as §1
[15] = test system: M14; test: Cytotoxicity against human M14 cells assessed as growth inhibition at 10 uM after 48 hrs by sulphorhodamine B assay; details: M14, 48 h, read-out: GI; method in brief: as §1
[16] = test system: LOX IMVI; test: Cytotoxicity against human LOXIMVI cells assessed as growth inhibition at 10 uM after 48 hrs by sulphorhodamine B assay; details: read-out: GI; method in brief: as §1
[17] = test system: UO-31; test: Cytotoxicity against human UO31 cells assessed as growth inhibition at 10 uM after 48 hrs by sulphorhodamine B assay; details: UO-31, 48 h, read-out: GI; method in brief: as §1
[18] = test system: CAKI-1; test: Cytotoxicity against human Caki1 cells assessed as growth inhibition at 10 uM after 48 hrs by sulphorhodamine B assay; details: CAKI-1, 48 h, read-out: GI; method in brief: as §1
[19] = test system: RXF 393; test: Cytotoxicity against human RXF393 cells assessed as growth inhibition at 10 uM after 48 hrs by sulphorhodamine B assay; details: RXF 393, 48 h, read-out: GI; method in brief: as §1
[20] = test system: ACHN; test: Cytotoxicity against human ACHN cells assessed as growth inhibition at 10 uM after 48 hrs by sulphorhodamine B assay; details: read-out: GI; method in brief: as §1
[21] = test system: SR; test: Cytotoxicity against human SR cells assessed as growth inhibition at 10 uM after 48 hrs by sulphorhodamine B assay; details: read-out: GI; method in brief: as §1
[22] = test system: A498; test: Cytotoxicity against human A498 cells assessed as growth inhibition at 10 uM after 48 hrs by sulphorhodamine B assay; details: A498, 48 h, read-out: GI; method in brief: as §1
[23] = test system: RPMI-8226; test: Cytotoxicity against human RPMI8226 cells assessed as growth inhibition at 10 uM after 48 hrs by sulphorhodamine B assay; details: RPMI-8226, 48 h, read-out: GI; method in brief: as §1
[24] = test system: MOLT-4; test: Cytotoxicity against human MOLT4 cells assessed as growth inhibition at 10 uM after 48 hrs by sulphorhodamine B assay; details: MOLT-4, 48 h, read-out: GI; method in brief: as §1
[25] = test system: K562; test: Cytotoxicity against human K562 cells assessed as growth inhibition at 10 uM after 48 hrs by sulphorhodamine B assay; details: K562, 48 h, read-out: GI; method in brief: as §1
[26] = test system: HL-60(TB); test: Cytotoxicity against human HL-60(TB) cells assessed as growth inhibition at 10 uM after 48 hrs by sulphorhodamine B assay; details: HL-60, 48 h, read-out: GI
Method in brief: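 NCI-60 one-dose primary screen run to the Drug Evaluation Branch protocol. Cells are exposed to a single 10 µM concentration for 48 h continuously, and growth is read by SRB protein assay. Data are reported as percent growth of treated cells, expressed as % growth inhibition.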

[27] = test system: SK-OV-3; test: Cytotoxicity against human SKOV3 cells assessed as growth inhibition at 10 uM after 48 hrs by sulphorhodamine B assay; details: SK-OV-3, 48 h, read-out: GI; method in brief: as §1
[28] = test system: CCRF-CEM; test: Cytotoxicity against human CCRF-CEM cells assessed as growth inhibition at 10 uM after 48 hrs by sulphorhodamine B assay; details: read-out: GI; method in brief: as §1
[29] = test system: OVCAR-5; test: Cytotoxicity against human OVCAR5 cells assessed as growth inhibition at 10 uM after 48 hrs by sulphorhodamine B assay; details: OVCAR-5, 48 h, read-out: GI; method in brief: as §1
[30] = test system: OVCAR-4; test: Cytotoxicity against human OVCAR4 cells assessed as growth inhibition at 10 uM after 48 hrs by sulphorhodamine B assay; details: OVCAR-4, 48 h, read-out: GI; method in brief: as §1
[31] = test system: IGROV-1; test: Cytotoxicity against human IGROV1 cells assessed as growth inhibition at 10 uM after 48 hrs by sulphorhodamine B assay; details: IGROV-1, 48 h, read-out: GI; method in brief: as §1
[32] = test system: T47D; test: Cytotoxicity against human T47D cells assessed as growth inhibition at 10 uM after 48 hrs by sulphorhodamine B assay; details: read-out: GI; method in brief: as §1
[33] = test system: Hs-578T; test: Cytotoxicity against human Hs578T cells assessed as growth inhibition at 10 uM after 48 hrs by sulphorhodamine B assay; details: read-out: GI; method in brief: as §1
[34] = test system: NCI-H522; test: Cytotoxicity against human NCI-H522 cells assessed as growth inhibition at 10 uM after 48 hrs by sulphorhodamine B assay; details: NCI-H522, 48 h, read-out: GI; method in brief: as §1
[35] = test system: HT-29; test: Cytotoxicity against human HT-29 cells assessed as growth inhibition at 10 uM after 48 hrs by sulphorhodamine B assay; details: HT-29, 48 h, read-out: GI; method in brief: as §1
[36] = test system: MCF7; test: Cytotoxicity against human MCF7 cells assessed as growth inhibition at 10 uM after 48 hrs by sulphorhodamine B assay; details: MCF7, 48 h, read-out: GI; method in brief: as §1
[37] = test system: MDA-MB-435; test: Cytotoxicity against human MDA-MB-435 cells assessed as growth inhibition at 10 uM after 48 hrs by sulphorhodamine B assay; details: MDA-MB-435, 48 h, read-out: GI; method in brief: as §1
[38] = test system: HCT-15; test: Cytotoxicity against human HCT15 cells assessed as growth inhibition at 10 uM after 48 hrs by sulphorhodamine B assay; details: HCT-15, 48 h, read-out: GI; method in brief: as §1
[39] = test system: MDA-MB-468; test: Cytotoxicity against human MDA-MB-468 cells assessed as growth inhibition at 10 uM after 48 hrs by sulphorhodamine B assay; details: MDA-MB-468, 48 h, read-out: GI; method in brief: as §1
[40] = test system: HCT-116; test: Cytotoxicity against human HCT116 cells assessed as growth inhibition at 10 uM after 48 hrs by sulphorhodamine B assay; details: HCT-116, 48 h, read-out: GI; method in brief: as §1

`COc1ccc(-c2c3c(nc4ncn(N)c(=N)c24)C(C)CCC3)cc1` (stereo not given) gave an inhibition of growth at 10 µM [1] of 14.4%, an inhibition of growth at 10 µM [2] of 21.5% and an inhibition of growth at 10 µM [3] of under 10%. It also gave an inhibition of growth at 10 µM [4] of under 10%, an inhibition of growth at 10 µM [5] of 14.3% and an inhibition of growth at 10 µM [6] of 16.7%. The inhibition of growth at 10 µM [7] was under 10%, the inhibition of growth at 10 µM [8] was under 10% and the inhibition of growth at 10 µM [9] was under 10%. It also gave an inhibition of growth at 10 µM [10] of under 10%, an inhibition of growth at 10 µM [11] of under 10% and an inhibition of growth at 10 µM [12] of 24%. The inhibition of growth at 10 µM [13] was 11%, the inhibition of growth at 10 µM [14] was under 10% and the inhibition of growth at 10 µM [15] was under 10%. It also gave an inhibition of growth at 10 µM [16] of under 10%, an inhibition of growth at 10 µM [17] of under 10% and an inhibition of growth at 10 µM [18] of 10%. It also gave an inhibition of growth at 10 µM [19] of under 10%, an inhibition of growth at 10 µM [20] of 14.5% and an inhibition of growth at 10 µM [21] of under 10%. It also gave an inhibition of growth at 10 µM [22] of under 10%, an inhibition of growth at 10 µM [23] of under 10% and an inhibition of growth at 10 µM [24] of under 10%. The inhibition of growth at 10 µM [25] was under 10%, the inhibition of growth at 10 µM [26] was under 10% and the inhibition of growth at 10 µM [27] was under 10%. The inhibition of growth at 10 µM [28] was under 10%, the inhibition of growth at 10 µM [29] was under 10% and the inhibition of growth at 10 µM [30] was 20%. The inhibition of growth at 10 µM [31] was under 10%, the inhibition of growth at 10 µM [32] was 18.1% and the inhibition of growth at 10 µM [33] was under 10%. For the same molecule, the inhibition of growth at 10 µM [34] was 26%, the inhibition of growth at 10 µM [35] was under 10% and the inhibition of growth at 10 µM [36] was under 10%. The inhibition of growth at 10 µM [37] was 19%, the inhibition of growth at 10 µM [38] was 25% and the inhibition of growth at 10 µM [39] was under 10%. For the same molecule, the inhibition of growth at 10 µM [40] was 22.3%.
